Only some compounds are listed: those with a hit (about 27% of all), similar ones and a draw of the others.
CYP2C9 inhib: blockers of cytochrome P450 2C9 activity – biochemical, luminescence, ADME assay, primary screen; inhibition, % at 5 µM; CYP2C9 Supersomes, luciferin-H conversion; 20% of 96,000 active;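 active = blocking of liver enzyme CYP2C9 beyond about 50% at 5 µM, limit read from the data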
Target sequence (P11712 whole entry, looked up): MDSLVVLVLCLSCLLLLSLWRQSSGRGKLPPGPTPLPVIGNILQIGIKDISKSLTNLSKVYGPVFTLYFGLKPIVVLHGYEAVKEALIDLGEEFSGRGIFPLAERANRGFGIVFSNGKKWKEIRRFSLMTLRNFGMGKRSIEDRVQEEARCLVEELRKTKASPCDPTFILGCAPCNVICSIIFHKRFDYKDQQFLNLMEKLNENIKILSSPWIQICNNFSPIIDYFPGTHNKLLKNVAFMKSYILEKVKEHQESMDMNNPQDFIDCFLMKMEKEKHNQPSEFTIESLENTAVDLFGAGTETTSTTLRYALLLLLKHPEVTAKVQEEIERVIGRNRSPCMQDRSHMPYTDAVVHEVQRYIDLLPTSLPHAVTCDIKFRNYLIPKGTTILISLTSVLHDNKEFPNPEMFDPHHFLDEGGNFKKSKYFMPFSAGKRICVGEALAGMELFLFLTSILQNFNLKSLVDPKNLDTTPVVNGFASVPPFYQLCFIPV
CYP2C19 act: human CYP2C19 activators, primary screen, biochemical, luminescence; 96,000 tested, under 10 active; activation factor at 5 µM; recombinant CYP2C19, luciferin-H EGE luminescence; hits give high values; 0 = fully inhibited enzyme, 1 = untreated enzyme; AID 1025, 2008; Cytochrome P450 2C19 (Homo sapiens), P33261;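 active = activation factor of at least 2 at 5 µM in the primary screen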;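 also: 0 = wells with 2.5 mM tranylcypromine and 1 = vehicle-only wells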
CYP2C19 inhib: blockers of cytochrome P450 2C19 activity – biochemical, luminescence, ADME assay, primary screen | inhibition, % at 5 µM | CYP2C19 Supersomes, luciferin-H EGE luminescence, 30 min | 21% of 96,000 active;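 active = CYP2C19 inhibition above a set limit at 5 µM in the primary screen, cut at about 50% in these data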;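 also: plate controls were negative control wells for no effect and 2.5 mM tranylcypromine positive control for full effect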
CYP2C9 act: human CYP2C9 activators, primary screen, biochemical, luminescence; activation factor at 5 µM; recombinant CYP2C9, luciferin-H conversion; hits give high values; factor 1 = untreated enzyme, 0 = blocked; 1.4% of 96,000 active;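 active = activation factor of 2 or more for CYP2C9 at a 5 µM dose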;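 also: 0 = sulfaphenazole-blocked wells and 1 = vehicle-only wells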
Rev-RRE block: HIV-1 Rev-RRE binding inhibitors, primary screen, biochemical, FRET, protein-RNA interaction | AID 704, 2007 | P05866 | Rev peptide-RRE RNA binding | inhibition, % at 8 µM | 0.79% of 97,000 active;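 active = inhibition above the screen-wide mean plus 3 SD, cut at about 35% in these data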;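 also: 0% = median DMSO wells and 100% = median Neomycin B control wells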
Target sequence (P05866 whole entry, looked up): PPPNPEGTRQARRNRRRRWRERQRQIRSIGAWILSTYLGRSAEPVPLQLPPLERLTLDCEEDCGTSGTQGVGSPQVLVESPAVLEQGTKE
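assay system = Cy5-tagged RRE RNA duplex with fluorescein-tagged Rev peptide | incubation = 5 + 15 min at 25 °C | also added = labelled Rev peptide | measure = % inhibition of FRET ratio versus controls | benchmarks = DMSO wells as 0% and neomycin B wells as 100% inhibition | measured by = FRET fluorescence readout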
Cav3 T inh: Cav3.2 calcium influx blockers – cell-based, Fluo-4 calcium fluorescence, FDSS, MLSMR library, primary screen | B-score at 10 µM | Voltage-dependent T-type calcium channel subunit alpha-1H (Homo sapiens), O95180 | 4% of 100,000 active | Cav3.2-expressing cells; hits give low values;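 active = single-dose well whose peak fluorescence ratio is a statistical outlier from its plate by either plate-standardised score or position-corrected B-score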
* hit, by the source's call; . = no result shown; [ ] = remark or other dose.

SMILES	CYP2C9 inhib	CYP2C19 act	CYP2C19 inhib	CYP2C9 act	Rev-RRE block	Cav3 T inh
CC(C)c1[nH]nc2c1C(Cc1ccccc1)C(C#N)=C(N)O2 (configuration not stated)	57.3*	0	95.2*	0.4	2.2	-8.63*
COc1ccc2c(c1)C(=O)N(c1ccccc1)C(=O)C2	6.9	0.8	19.3	0.9	6.9	-2.27
O=C1OC(Nc2ccc(Br)cn2)c2ccccc21 (configuration not stated)	6.4	1	0.7	0.9	1.9	-0.0209
COc1ccc(C2C3=C(CCCC3=O)Nc3nc(SCc4ccc(C(=O)O)cc4)nn32)cc1OC (configuration not stated)	1.4	0.7	29.2	1	3.7	0.446
CCOc1cc(CNCCO)c(Cl)cc1OCC(=O)NCCc1ccccc1	13.7	0.4	58.1*	0.9	1.0	1.01
CCc1ccc(NC(=O)N(C2CCCCC2)C(C)c2cccnc2)cc1 (configuration not stated)	15.7	0.8	17.0	0.8	4.1	-0.172
O=S(=O)(c1ccc(S(=O)(=O)N2CCCC2)cc1)N1CCCCCC1	8.4	0.8	18.9	0.9	21.0	-0.198
Cc1cccc(C)c1NC(=O)C(c1ccccc1)N1CCC2(CC1)OCCO2 (configuration not stated)	.	.	.	.	-5.0	-0.972
Cc1ccc(C)n1NC(=O)c1ccc(Cl)cc1Cl	-35.5	0.9	12.2	1.4	3.5	-1.51
COc1ccc(OC)c(-c2cc(C(=O)NCCCn3ccnc3)no2)c1	21.8	0.2	75.1*	0.8	9.2	0.879
CC(=O)NC(CCS(C)(=O)=O)C(=O)Nc1ccc(F)cc1Cl (configuration not stated)	5.4	0.9	7.4	0.9	6.0	.
O=C(COC(=O)c1cccnc1Nc1cccc(C(F)(F)F)c1)NCCN1C(=O)CSC1=O	96.8*	0.4	62.7*	0	23.7	-1.4
Cc1[nH]c(=O)[nH]c(=O)c1S(=O)(=O)Nc1ccc(Oc2ccccc2)cc1	96.2*	0.1	92.2*	0	5.7	.
c1ccc(-c2nnc3sc(CN4CCc5ccccc54)cn23)cc1	.	.	.	.	5.3	-1.94
N#Cc1c(-c2ccco2)nc(NCC2CCCO2)[nH]c1=O (configuration not stated)	2.9	1.2	-19.5	1	8.0	0.483
CC1CCN(C(=O)c2ccc(NC(=O)C3CCCO3)cc2)CC1 (configuration not stated)	9.9	1	-2.4	0.9	.	0.197
COCCNC(=O)c1ccc2c(=O)n(Cc3ccco3)c(SCC(=O)NC3CCCC3)nc2c1	80.6*	0.5	51.7*	0.2	5.8	1.89
COc1cc(C(=O)N2CCN(S(=O)(=O)c3ccc(C)cc3)CC2)ccc1OCc1c(C)noc1C	55.5*	0.3	70.1*	0.4	3.2	-2.14
O=C(c1ccc(-c2ccccc2)cc1)c1ccccc1C(=O)N1CCOCC1	37.0	0.7	33.7	0.6	5.7	-1.14
Oc1ccccc1-c1n[nH]c(=S)n1Cc1ccco1	-10.4	0.8	17.5	1.1	7.6	-1.86
CCOC(=O)C1CCN(C(=O)CN(C)S(=O)(=O)c2cc(C)ccc2OC)CC1	54.2*	0.6	44.7	0.5	-3.1	0.678
COCCNC(=O)COc1ccccc1Cl	-4.6	0.7	26.6	1	7.1	0.38
CCOC(=O)c1c(C)oc2ccc(OCC(N)=O)cc12	43.2	0.7	27.5	0.6	-3.2	-1.73
CCOC(=O)c1cnc(Nc2nc3ccccc3o2)nc1CN1CCN(c2ccccc2)CC1	.	.	.	.	2.7	.
Nc1ccc2nc(-c3cc(Cl)c(N)c(Cl)c3)[nH]c2c1	.	.	.	.	6.0	1.17
SMILES	CYP2C9 inhib	CYP2C19 act	CYP2C19 inhib	CYP2C9 act	Rev-RRE block	Cav3 T inh
CCOC(=O)c1c(NC(=S)Nc2ccccc2)sc2c1CCN(CC)C2	19.1	0.9	12.0	0.8	121.2*[fluorescence artefact?]	-0.905
CCOC(=O)N1CCN(c2nc(-c3cccs3)cc(C(F)(F)F)n2)CC1	6.7	0.9	8.1	0.9	2.7	0.546
CCOC(=O)N1CCN(S(=O)(=O)c2cccc3nsnc23)CC1	18.8	0.2	76.3*	0.8	.	.
CC(C)(C)NS(=O)(=O)c1ccc(CCC(=O)Nc2ccc3c(c2)OCO3)cc1	94.3*	0.4	58.0*	0.1	5.9	0.318
CCOc1ccc(N(CC(=O)NCc2ccccc2)S(=O)(=O)c2c(C)noc2C)cc1	46.2	0.1	91.2*	0.5	6.8	-0.613
Cc1ccc(N(CC(=O)N2CCN(c3ccc(F)cc3)CC2)S(=O)(=O)c2c(C)nn(C)c2C)cc1	-60.2	0.1	85.1*	1.6	-3.3	-0.385
Cc1ccc(-c2nnc(N3CCCCC3)c3ccccc23)cc1S(=O)(=O)NCC1CCCO1 (configuration not stated)	46.3	0.9	9.7	0.5	-0.2	-2.54
O=C(CCCn1c(=O)c2sccc2n(Cc2cc(=O)n3ccccc3n2)c1=O)NCc1ccco1	66.4*	0.8	15.9	0.3	.	0.00591
C=CCOC(=O)c1sc(NC(=O)c2ccco2)nc1C	81.8*	0.8	16.3	0.2	-1.4	0.92
COCC(=O)Nc1ccc(S(=O)(=O)NCCc2ccccc2)cc1	69.0*	0	95.1*	0.3	4.9	1.21
O=S(=O)(NC1CCCC1)c1ccc(S(=O)(=O)NC2CCCC2)cc1	86.1*	0	98.3*	0.1	.	-2.45
Fc1ccc(CSc2nnc(-c3cccs3)o2)cc1	71.9*	0.2	77.7*	0.3	8.7	-0.627
Cc1ccccc1Oc1cccc(C(=O)/C(C#N)=C/N(C)C)c1	79.1*	0.1	89.3*	0.2	4.6	-0.924
Cc1nc2ccccc2c2c1C(=O)N(C(C)C)C2=O	2.7	0.3	70.3*	1	0.6	-0.453
COc1ccc(-c2nsc(SCC(=O)Nc3cc(C)on3)n2)cc1	54.0*	0.6	42.3	0.5	3.9	-0.302
CN(c1cccc(Cl)c1)S(=O)(=O)c1cccc(C(=O)NC2=NCCS2)c1	81.8*	0.3	73.8*	0.2	8.0	0.266
c1ccc(Oc2cnc3ccccc3n2)cc1	2.5	0.7	29.7	1	3.0	-1.38
CNS(=O)(=O)c1cnccc1N1CCN(c2cccc(C(F)(F)F)c2)CC1	47.4	0.2	77.1*	0.5	11.9	0.0672
Cc1nn(-c2ccccc2)c2c1C(c1ccccc1)C(C#N)=C(N)O2 (configuration not stated)	86.7*	0.1	90.1*	0.1	8.9	1.4
COC(=O)c1c(NC(=O)c2c(-c3ccccc3Cl)noc2C)sc2c1CCC2	98.4*	0.3	74.1*	0	16.9	.
CCC(c1nnnn1Cc1ccc2c(c1)OCO2)N1CCN(c2ccccc2)CC1 (configuration not stated)	81.1*	0.3	68.3*	0.2	7.9	-1.38
Cc1ccc2c(C)nc(NC3=NCN(C(C)C)CN3)nc2c1	.	.	.	.	6.0	.
